Experimental findings from ChEMBL document CHEMBL2203205 (Eur J Med Chem, 2012) are described below.

A short description of data set [1]: Cmax in Sprague-Dawley rat at 10 mg/kg, po. As to conditions: in vivo. Format: ADME, organism-based. The arrangement: dose 10 mg/kg, route oral. The essentials:
(§1)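 Male Sprague-Dawley rats dosed intravenously (3 mg/kg) and orally (10 mg/kg). PK parameters came from non-compartmental analysis of plasma concentration vs time curves.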

Data set [2] addresses T1, Alpha-2C adrenergic receptor (Homo sapiens, UniProt P18825).
T1 sequence (P18825 whole entry): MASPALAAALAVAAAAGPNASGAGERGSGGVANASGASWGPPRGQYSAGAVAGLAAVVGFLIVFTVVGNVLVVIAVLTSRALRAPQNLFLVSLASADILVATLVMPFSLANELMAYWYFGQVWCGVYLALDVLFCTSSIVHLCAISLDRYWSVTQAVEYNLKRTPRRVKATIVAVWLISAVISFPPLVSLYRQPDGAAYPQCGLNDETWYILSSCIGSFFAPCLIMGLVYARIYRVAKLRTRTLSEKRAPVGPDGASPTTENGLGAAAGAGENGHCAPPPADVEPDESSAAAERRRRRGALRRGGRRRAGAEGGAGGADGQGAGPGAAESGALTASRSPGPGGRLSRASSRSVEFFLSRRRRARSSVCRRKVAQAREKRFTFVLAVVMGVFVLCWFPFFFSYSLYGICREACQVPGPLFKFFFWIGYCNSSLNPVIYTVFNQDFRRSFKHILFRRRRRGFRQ
In words: Inhibition of alpha2C adrenergic receptor. The essentials:
(§2)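 Radioligand competition binding, run first as a single-concentration broad screen at […], then as concentration-response for follow-up targets, with the reference compound tested in parallel. Specific binding is total minus binding in excess unlabelled ligand, expressed as % of control specific binding. IC50 and Hill coefficient come from non-linear Hill-equation regression of competition curves built from mean replicate values.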

In data set [3] the target is 5-hydroxytryptamine receptor 1B (Homo sapiens, UniProt P28222). In words: Inhibition of 5HT1B receptor. The essentials: as §2
Data set [4] concerns the target Muscarinic acetylcholine receptor M3 (Homo sapiens, UniProt P20309). In words: Inhibition of muscarinic M3 receptor. The essentials: as §2
The next data set deals with Rattus norvegicus. In words: Analgesic activity in rat L5 and L6 spinal nerve ligation model assessed as reversal of thermal hyperalgesia at 30 mg/kg, ip after 60 mins. Format: functional. As to conditions: route intraperitoneal.
The next data set concerns the target Cytochrome P450 2D6 (Homo sapiens, UniProt P10635). In words: Inhibition of human CYP2D6. Type of data set: ADME.
The nature of data set [5]: Half life in Sprague-Dawley rat at 10 mg/kg, po. Format: ADME, organism-based. Details: dose 10 mg/kg, route oral. As to conditions: in vivo. The essentials:
as §1

Data set [6] addresses T2, Alpha-2B adrenergic receptor (Homo sapiens, UniProt P18089).
T2 sequence (P18089 whole entry): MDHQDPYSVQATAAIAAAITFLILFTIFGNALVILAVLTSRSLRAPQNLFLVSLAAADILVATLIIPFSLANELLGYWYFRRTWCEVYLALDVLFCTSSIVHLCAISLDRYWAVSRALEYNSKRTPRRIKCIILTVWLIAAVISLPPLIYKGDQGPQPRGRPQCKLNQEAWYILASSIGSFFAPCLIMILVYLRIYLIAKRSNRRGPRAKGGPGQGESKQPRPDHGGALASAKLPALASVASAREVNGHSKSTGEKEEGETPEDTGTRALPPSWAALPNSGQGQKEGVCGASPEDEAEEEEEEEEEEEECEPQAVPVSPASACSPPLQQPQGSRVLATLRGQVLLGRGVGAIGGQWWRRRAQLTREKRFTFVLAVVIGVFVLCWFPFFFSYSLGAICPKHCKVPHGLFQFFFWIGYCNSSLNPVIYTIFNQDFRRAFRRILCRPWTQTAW
In words: Inhibition of alpha2B adrenergic receptor. The essentials: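 Binding assay from a broad screen, with a reference compound tested concurrently. Specific binding was total minus nonspecific binding (excess unlabelled ligand). IC50 and Hill coefficient came from non-linear regression of competition curves using mean replicate values.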

Data set [7] has as its target T3, Alpha-1B adrenergic receptor (Homo sapiens, UniProt P35368).
T3 sequence (P35368 whole entry): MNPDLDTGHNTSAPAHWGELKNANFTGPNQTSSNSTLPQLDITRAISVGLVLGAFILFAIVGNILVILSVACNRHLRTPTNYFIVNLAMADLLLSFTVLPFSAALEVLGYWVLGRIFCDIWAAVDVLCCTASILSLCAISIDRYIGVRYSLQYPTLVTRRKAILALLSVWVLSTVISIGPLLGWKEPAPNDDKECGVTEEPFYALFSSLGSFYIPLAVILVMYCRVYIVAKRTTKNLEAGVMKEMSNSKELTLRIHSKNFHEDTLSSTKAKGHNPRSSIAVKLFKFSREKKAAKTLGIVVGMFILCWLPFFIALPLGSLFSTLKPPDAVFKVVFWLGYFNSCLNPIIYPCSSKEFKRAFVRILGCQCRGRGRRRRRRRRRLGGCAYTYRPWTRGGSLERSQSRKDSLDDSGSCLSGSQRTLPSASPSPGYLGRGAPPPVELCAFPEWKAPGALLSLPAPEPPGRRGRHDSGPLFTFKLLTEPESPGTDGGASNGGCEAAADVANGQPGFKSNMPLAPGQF
In words: Inhibition of alpha1B adrenergic receptor. The gist of the method: as §2

Data set [8] is described as follows: Clearance in Sprague-Dawley rat at 3 mg/kg, iv. Format: ADME, organism-based. The arrangement: dose 3 mg/kg, route intravenous. As to conditions: in vivo. The gist of the method: as §1
A short description of data set [9]: Tmax in Sprague-Dawley rat at 10 mg/kg, po. Details: dose 10 mg/kg, route oral. Format: ADME, organism-based. As to conditions: in vivo. The gist of the method: as §1
For data set [10], the target named is T4, Voltage-gated inwardly rectifying potassium channel KCNH2 (Homo sapiens, UniProt Q12809). In words: Displacement of [3H]astemizole from human recombinant ERG expressed in HEK293 cells. Type of data set: cell-based. The essentials:
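Binding was run in human recombinant HEK-293 cells with [3H]astemizole at 2 nM, incubated 75 min at 22 °C, with astemizole as reference. Nonspecific binding was taken with excess unlabelled ligand. Results were given as percent inhibition of control specific binding.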

Data set [11] deals with T4, Voltage-gated inwardly rectifying potassium channel KCNH2. In words: Inhibition of human recombinant ERG expressed in HEK293 cells after 5 to 10 mins by conventional whole-cell patch clamp assay. Format: cell-based. The gist of the method: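 Conventional whole-cell patch clamp on HEK-293 cells stably expressing hERG, cultured 1–7 days in DMEM/GlutaMax-1 + 10% FBS on collagen-coated dishes. Holding potential was −80 mV. Compound was superfused 5–10 min per concentration at rt (22–24 °C). Tail current amplitude was measured before and after superfusion. IC50 came from a logistic fit of the concentration-response.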
A general note: The patch-clamp technique gives a direct electrical read-out from membranes.

Data set [12] concerns the target T5, Alpha-1A adrenergic receptor (Homo sapiens, UniProt P35348).
T5 sequence (P35348 whole entry): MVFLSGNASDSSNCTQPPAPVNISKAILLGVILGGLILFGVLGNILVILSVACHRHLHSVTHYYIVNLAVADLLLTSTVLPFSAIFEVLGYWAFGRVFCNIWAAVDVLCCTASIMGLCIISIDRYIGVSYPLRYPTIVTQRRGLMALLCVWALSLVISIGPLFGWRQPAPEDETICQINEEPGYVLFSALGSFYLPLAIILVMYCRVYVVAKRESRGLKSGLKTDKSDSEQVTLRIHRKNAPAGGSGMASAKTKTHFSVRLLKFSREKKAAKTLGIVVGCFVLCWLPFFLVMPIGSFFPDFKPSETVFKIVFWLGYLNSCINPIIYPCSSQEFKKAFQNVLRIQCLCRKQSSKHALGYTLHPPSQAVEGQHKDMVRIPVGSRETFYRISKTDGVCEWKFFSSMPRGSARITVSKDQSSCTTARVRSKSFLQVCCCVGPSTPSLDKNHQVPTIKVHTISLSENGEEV
In words: Inhibition of alpha1A adrenergic receptor. The essentials: as §2

pIC50: −log10 of the molar value.

T4 sequence (Q12809 whole entry): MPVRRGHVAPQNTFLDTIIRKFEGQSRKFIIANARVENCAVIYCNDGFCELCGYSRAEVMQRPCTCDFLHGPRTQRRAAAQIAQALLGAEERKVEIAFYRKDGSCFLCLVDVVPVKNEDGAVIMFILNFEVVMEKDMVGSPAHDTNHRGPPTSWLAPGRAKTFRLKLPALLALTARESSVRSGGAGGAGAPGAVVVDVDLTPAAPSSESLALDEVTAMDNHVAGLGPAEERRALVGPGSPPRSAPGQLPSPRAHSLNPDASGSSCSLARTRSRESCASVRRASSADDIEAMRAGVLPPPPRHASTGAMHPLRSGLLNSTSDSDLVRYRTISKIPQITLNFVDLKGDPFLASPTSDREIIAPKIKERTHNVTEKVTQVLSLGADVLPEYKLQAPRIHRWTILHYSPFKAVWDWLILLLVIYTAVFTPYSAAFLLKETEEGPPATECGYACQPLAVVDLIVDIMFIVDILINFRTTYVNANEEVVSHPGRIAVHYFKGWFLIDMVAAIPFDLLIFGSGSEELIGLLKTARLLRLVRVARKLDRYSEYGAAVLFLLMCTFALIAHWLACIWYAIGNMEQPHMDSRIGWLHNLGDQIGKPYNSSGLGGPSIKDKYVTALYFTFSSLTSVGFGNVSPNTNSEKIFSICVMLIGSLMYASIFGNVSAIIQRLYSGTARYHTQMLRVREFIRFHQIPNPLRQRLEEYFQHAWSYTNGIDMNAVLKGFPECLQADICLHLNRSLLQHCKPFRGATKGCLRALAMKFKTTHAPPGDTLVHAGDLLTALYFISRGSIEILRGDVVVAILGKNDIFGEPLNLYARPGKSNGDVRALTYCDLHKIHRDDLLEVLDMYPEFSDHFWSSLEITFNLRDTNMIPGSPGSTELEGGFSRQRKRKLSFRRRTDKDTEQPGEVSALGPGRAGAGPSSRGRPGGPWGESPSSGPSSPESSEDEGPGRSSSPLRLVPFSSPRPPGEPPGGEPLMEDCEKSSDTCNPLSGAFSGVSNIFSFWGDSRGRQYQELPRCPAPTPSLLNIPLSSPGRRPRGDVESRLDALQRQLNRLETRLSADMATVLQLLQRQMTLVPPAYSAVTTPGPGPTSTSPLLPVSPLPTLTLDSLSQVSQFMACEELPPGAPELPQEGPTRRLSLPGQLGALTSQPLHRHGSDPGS
Chain of Cytochrome P450 2D6 (P10635 whole entry): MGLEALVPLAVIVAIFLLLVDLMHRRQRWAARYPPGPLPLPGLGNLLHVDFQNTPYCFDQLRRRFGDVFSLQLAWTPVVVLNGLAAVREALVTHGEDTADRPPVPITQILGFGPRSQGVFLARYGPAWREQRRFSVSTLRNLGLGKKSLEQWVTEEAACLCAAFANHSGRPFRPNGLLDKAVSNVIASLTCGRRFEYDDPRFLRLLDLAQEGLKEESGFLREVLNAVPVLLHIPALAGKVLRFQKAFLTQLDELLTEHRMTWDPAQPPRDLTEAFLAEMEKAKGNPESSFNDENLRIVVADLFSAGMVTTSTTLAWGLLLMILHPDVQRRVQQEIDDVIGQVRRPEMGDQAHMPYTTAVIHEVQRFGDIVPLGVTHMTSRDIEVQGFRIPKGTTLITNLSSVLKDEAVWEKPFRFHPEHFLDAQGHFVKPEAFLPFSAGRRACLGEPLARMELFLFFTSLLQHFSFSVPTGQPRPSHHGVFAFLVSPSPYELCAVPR
Chain of 5-hydroxytryptamine receptor 1B (P28222 whole entry): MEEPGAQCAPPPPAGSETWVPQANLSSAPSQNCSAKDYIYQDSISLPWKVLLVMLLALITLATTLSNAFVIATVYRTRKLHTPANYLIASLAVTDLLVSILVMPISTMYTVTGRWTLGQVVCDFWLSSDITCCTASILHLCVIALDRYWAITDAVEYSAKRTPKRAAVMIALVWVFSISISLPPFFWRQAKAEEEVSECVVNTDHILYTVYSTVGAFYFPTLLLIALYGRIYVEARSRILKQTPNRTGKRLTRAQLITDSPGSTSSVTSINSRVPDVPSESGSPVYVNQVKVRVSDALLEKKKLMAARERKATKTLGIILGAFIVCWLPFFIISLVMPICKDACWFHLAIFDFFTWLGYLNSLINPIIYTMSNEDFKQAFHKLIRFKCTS
Chain of Muscarinic acetylcholine receptor M3 (P20309 whole entry): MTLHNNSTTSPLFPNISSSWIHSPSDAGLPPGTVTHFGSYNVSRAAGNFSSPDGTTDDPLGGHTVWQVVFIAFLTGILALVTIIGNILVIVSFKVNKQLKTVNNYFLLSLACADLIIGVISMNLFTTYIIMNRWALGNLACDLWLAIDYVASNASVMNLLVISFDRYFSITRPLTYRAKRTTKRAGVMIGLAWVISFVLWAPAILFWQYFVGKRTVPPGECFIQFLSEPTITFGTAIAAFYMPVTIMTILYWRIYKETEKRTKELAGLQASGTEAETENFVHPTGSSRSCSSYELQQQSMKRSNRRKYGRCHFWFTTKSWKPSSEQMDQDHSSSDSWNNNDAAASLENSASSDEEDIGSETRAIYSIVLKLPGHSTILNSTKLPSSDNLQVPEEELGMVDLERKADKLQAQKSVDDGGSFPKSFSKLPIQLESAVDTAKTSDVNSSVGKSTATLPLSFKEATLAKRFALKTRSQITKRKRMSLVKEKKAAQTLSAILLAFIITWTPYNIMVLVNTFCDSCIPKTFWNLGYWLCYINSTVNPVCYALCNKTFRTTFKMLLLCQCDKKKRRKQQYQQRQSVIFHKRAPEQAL

With `N=C(Nc1ccc2c(c1)CCN2C1CCNCC1)c1cccs1`, the Cmax (as a rule, the highest concentration seen after dosing) in data set [1] was found to be 101 ng/mL. For the same molecule, the pIC50 (in general, the negative decadic logarithm of the IC50, by convention in mol/L) was 4.96 in data set [2]; 5.66 in [3]; 5.35 in [4]; 6.12 against Cytochrome P450 2D6; 4.49 in data set [6]; 5.74 in [7]. Besides, the negative logarithm of the IC50 (pIC50) in data set [10] was 3.80; in data set [11], below 4.00; in data set [12], 5.72. Further, the Activity in the data set with Rattus norvegicus amounted to 71%. In addition, the half-life (commonly the time needed for the level to fall by half in the phase considered) in data set [5] was 12 h. In addition, the clearance (as a rule, the rate of elimination divided by the concentration) in [8] was 420 mL/min/kg. Moreover, the time to peak (Tmax) (in general, the time at which the peak concentration occurs) in [9] turned out to be 2 h.
